Data published in ChEMBL document CHEMBL4393678, “Novel Tetrahydroquinazolinamines as Selective Histamine 3 Receptor Antagonists for the Treatment of Obesity” (J Med Chem, 2019).
Active and inactive are the calls of the source. The calls are words filed in the database; no cut-off is given here.

Legend:
[1] = biological target: Histamine H1 receptor (Homo sapiens) (UniProt P35367); assay: Agonist activity at H1R (unknown origin) expressed in HEK293 cells harboring luc2P/NFAT-RE plasmid at 10 uM after 6 to 8 hrs by luciferase reporter gene assay; assay type: cell-based
Procedure, shortened: (§1)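 NFAT-RE luciferase assay in HEK293T cells transiently co-transfected with luc2P/NFAT-RE plasmid and receptor plasmid. Cells plated in DMEM and incubated overnight at 37 °C, 5% CO₂. Compounds and reference ligands applied for 6-8 h. Luciferase read after adding Bright-Glo substrate (1 mg/ml final).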

[2] = biological target: Histamine H4 receptor (Homo sapiens) (UniProt Q9H3N8); assay: Agonist activity at recombinant human Gi-coupled H4 receptor expressed in HEK293T cells assessed as inhibition of forskolin-stimulated cAMP accumulation at 10 uM preincubated for 10 to 15 followed by forskolin-stimulation by Glo-sensor assay; assay type: functional, cell-based
Histamine H3 receptor [3] = biological target: T1, Histamine H3 receptor (Homo sapiens, UniProt Q9Y5N1); assay: Antagonist activity at recombinant human Gi-coupled H3 receptor expressed in HEK293T cells assessed as reduction in histamine-induced inhibition of forskolin-stimulated cAMP accumulation preincubated for 10 to 15 followed by histamine addition for 10 mins and subsequent forskolin-stimulation by Glo-sensor assay; assay type: functional, cell-based
Histamine H2 receptor [4] = biological target: T2, Histamine H2 receptor (Homo sapiens, UniProt P25021); assay: Agonist activity at recombinant human Gs-coupled H2 receptor expressed in HEK293T cells assessed as inhibition of forskolin-stimulated cAMP accumulation preincubated for 10 to 15 followed by forskolin-stimulation by Glo-sensor assay; assay type: functional, cell-based
Histamine H2 receptor [5] = biological target: T2, Histamine H2 receptor; assay: Agonist activity at recombinant human Gs-coupled H2 receptor expressed in HEK293T cells assessed as inhibition of forskolin-stimulated cAMP accumulation at 10 uM preincubated for 10 to 15 followed by forskolin-stimulation by Glo-sensor assay relative to control; assay type: functional, cell-based; set-up: scale not given: the % may be the effect or the level left
Procedure, shortened: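 HEK293T cells were transiently co-transfected with GloSensor-22F cAMP plasmid and human H2R plasmid, then held 15–18 h at 37 °C in 5% CO2. Cells were loaded with sodium luciferin (1 mg/ml) for 90 min. Agonist mode used 10 µM compound, with luminescence read directly after 10–15 min. Screening was in triplicate, scored as ≥50% change versus control.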

[6] = biological target: Histamine H1 receptor (Homo sapiens) (UniProt P35367); assay: Antagonist activity at H1R (unknown origin) expressed in HEK293 cells harboring luc2P/NFAT-RE plasmid at 10 uM after 6 to 8 hrs by luciferase reporter gene assay; assay type: cell-based; procedure, shortened: as §1
[7] = biological target: Histamine H4 receptor (Homo sapiens) (UniProt Q9H3N8); assay: Antagonist activity at recombinant human Gi-coupled H4 receptor expressed in HEK293T cells assessed as reduction in histamine-induced inhibition of forskolin-stimulated cAMP accumulation at 10 uM preincubated for 10 to 15 followed by histamine addition for 10 mins and subsequent forskolin-stimulation by Glo-sensor assay; assay type: functional, cell-based
Mus musculus [8] = assay: Anti-obesity activity in high fat diet-induced obese C57BL/6J mouse model assessed as change in body weight at 10 mg/kg, po measured after 6 weeks (reference value: 3.86 +/- 0.99 g); assay type: functional
Procedure, shortened: (§2)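 Male C57BL/6J mice (6–8 weeks, 22–25 g) on high-fat diet, with a normal-chow group included. Daily chronic oral dosing against vehicle for six weeks. Percent body weight change followed over the treatment days, and net body weight change taken at six weeks. n=5-6 per group. Two-way ANOVA, or one-way ANOVA with Newman-Keuls test.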

Mus musculus [9] = assay: Anti-obesity activity in high fat diet-induced obese C57BL/6J mouse model assessed as reduction in body fat mass at 10 mg/kg, po measured after 6 weeks relative to control by NMR-based magnetic resonance imaging analysis; assay type: functional; set-up: scale not given: the % may be the effect or the level left
Procedure, shortened: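 Male C57BL/6J mice on high-fat diet dosed orally for six weeks against a vehicle-treated high-fat diet group and a chow group. Body composition (fat mass, lean mass, % body fat) measured by EchoMRI live scanning. n=5-6. One-way ANOVA with Newman-Keuls test.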

Mus musculus [10] = assay: Anorexic effect in high fat diet-induced obese C57BL/6J mouse model assessed as reduction in cumulative food intake at 10 mg/kg, po pretreated for 30 mins followed by food addition measured after 4 hrs relative to control; assay type: functional; set-up: scale not given: the % may be the effect or the level left
Procedure, shortened: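 Male C57BL/6J mice on high-fat diet, starved 12 h (8 am–8 pm) with water available, housed singly. Oral dose in 5% gum acacia in normal saline, vehicle group alongside. Food given 30 min after dosing, and cumulative intake measured over the 4 h night phase (9 pm–1 am). One-way ANOVA with Newman-Keuls test.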

Mus musculus [11] = assay: Anti-obesity activity in high fat diet-induced obese C57BL/6J mouse model assessed as reduction in body weight at 10 mg/kg, po; assay type: functional, organism-based; conditions: TDE = time-dependent effect; procedure, shortened: as §2
Histamine H3 receptor [12] = biological target: T1, Histamine H3 receptor; assay: Displacement of [3H]N-alpha-methylhistamine from recombinant human H3 receptor expressed in HEK293T cells measured after 90 mins by liquid scintillation counting method; assay type: cell-based
[13] = biological target: T3, Cholecystokinin receptor type A (Homo sapiens, UniProt P32238); assay: Displacement of [I125]bolton hunter-CCK-8S from recombinant human CCK1 receptor expressed in stable CHO cells measured after 1 to 2 hrs by microscintillation counting method; assay type: cell-based
T3 sequence (P32238 whole entry): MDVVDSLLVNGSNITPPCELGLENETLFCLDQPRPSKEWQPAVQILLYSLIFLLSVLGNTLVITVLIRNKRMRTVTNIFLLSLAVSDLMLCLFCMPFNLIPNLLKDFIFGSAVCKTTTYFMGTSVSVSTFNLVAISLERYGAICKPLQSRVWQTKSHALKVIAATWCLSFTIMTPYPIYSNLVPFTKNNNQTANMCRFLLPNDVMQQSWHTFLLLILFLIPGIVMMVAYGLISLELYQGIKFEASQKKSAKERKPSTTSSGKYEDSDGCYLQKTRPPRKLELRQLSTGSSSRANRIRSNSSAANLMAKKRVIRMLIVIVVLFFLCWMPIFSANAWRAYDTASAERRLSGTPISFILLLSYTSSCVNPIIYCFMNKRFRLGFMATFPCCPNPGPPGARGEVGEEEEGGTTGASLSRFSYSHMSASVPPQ

Mus musculus [14] = assay: Anorexic effect in 12 hrs fasted db/db-induced obese C57BL/6J mouse model assessed as reduction in cumulative food intake at 20 mg/kg, ip pretreated for 30 mins followed by food addition measured after 4 hrs; assay type: functional, organism-based

T2 sequence (P25021 whole entry): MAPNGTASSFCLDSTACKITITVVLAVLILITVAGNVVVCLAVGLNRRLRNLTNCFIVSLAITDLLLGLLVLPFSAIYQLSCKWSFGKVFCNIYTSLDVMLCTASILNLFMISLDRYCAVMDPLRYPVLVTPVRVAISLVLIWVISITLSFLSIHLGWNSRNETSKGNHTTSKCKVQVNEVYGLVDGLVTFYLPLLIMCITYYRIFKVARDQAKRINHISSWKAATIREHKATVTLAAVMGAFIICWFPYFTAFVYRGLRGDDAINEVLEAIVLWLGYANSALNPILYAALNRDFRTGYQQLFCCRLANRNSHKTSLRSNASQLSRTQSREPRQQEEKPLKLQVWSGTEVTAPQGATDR
T1 sequence (Q9Y5N1 whole entry): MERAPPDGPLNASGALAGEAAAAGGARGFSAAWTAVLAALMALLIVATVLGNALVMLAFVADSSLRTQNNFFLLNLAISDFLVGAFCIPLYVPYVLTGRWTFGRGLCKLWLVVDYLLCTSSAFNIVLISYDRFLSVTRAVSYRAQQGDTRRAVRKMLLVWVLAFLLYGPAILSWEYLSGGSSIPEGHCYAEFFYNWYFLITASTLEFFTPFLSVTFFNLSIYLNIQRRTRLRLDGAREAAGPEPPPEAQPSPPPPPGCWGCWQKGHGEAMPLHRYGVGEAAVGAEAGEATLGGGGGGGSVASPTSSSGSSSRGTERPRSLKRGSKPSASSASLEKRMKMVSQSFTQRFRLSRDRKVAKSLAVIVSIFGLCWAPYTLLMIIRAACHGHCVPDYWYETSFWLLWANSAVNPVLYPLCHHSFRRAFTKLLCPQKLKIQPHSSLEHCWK
Chain of Histamine H4 receptor (Homo sapiens) (Q9H3N8 whole entry): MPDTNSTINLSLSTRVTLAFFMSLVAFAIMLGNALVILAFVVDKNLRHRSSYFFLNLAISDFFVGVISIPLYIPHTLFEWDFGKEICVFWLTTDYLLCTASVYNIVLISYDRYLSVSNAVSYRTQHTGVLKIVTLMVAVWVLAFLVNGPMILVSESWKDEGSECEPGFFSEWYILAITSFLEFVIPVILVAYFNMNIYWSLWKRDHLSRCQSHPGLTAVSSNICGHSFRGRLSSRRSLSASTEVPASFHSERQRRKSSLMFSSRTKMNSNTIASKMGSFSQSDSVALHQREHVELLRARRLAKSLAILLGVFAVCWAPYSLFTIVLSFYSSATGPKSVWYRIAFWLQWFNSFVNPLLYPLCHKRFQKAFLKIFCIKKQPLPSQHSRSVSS
Chain of Histamine H1 receptor (Homo sapiens) (P35367 whole entry): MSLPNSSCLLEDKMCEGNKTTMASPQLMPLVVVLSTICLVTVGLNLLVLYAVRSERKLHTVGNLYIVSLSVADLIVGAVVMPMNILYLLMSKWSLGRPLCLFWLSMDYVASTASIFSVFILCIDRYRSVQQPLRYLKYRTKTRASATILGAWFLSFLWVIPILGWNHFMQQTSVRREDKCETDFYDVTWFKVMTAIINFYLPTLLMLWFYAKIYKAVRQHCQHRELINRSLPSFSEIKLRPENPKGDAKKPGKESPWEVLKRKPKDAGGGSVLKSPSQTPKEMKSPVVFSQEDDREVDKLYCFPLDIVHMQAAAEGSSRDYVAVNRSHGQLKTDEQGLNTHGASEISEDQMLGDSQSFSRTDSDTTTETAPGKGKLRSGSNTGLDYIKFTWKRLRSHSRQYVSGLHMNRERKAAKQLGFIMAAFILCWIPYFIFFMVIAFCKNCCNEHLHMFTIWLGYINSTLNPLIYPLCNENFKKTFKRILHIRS

Structure (SMILES) | Activity [1] | Activity [2] | IC50 (Histamine H3 receptor [3]) [nM] | EC50 (Histamine H2 receptor [4]; read-out: EC50) [nM] | Activity (Histamine H2 receptor [5]) [%] | inhibition [6] | inhibition [7] | EC50 (Histamine H2 receptor [4]) | Activity (Mus musculus [8]) [g] | Activity (Mus musculus [9]) [%] | Activity (Mus musculus [10]) [%] | Activity (Mus musculus [11]) | Ki (Histamine H3 receptor [12]) [nM] | EC50 (Histamine H2 receptor [4]; read-out: pEC50 (converted)) [nM] | IC50 [13] [nM] | Activity (Mus musculus [14])
CC1CCCc2c(-c3ccc(Cl)cc3)nc(N)nc21 (stereo unspecified) | inactive | inactive | 900 | 80 | 50 | inactive | inactive |  |  |  |  |  |  |  |  | 
CC1CCCc2c(-c3ccc(C#N)cc3)nc(N)nc21 (stereo unspecified) | inactive | inactive | 5500 |  | < 50 | inactive | inactive | Not Active |  |  |  |  |  |  |  | 
C[C@H]1CNCCc2ccc(Cl)cc21 [LORCASERIN] |  |  |  |  |  |  |  |  | 0.95 | 22.4 | 40 | Tde |  |  |  | 
COc1cccc(-c2nc(N)nc3c2CCCC3C)c1 (stereo unspecified) | inactive | inactive | 70 | 250 | 50 | inactive | inactive |  |  |  |  |  |  |  |  | 
Cc1ccc(-c2nc(N)nc3c2CCCC3C)cc1 (stereo unspecified) | inactive | inactive | 2930 | 880 | 50 | inactive | inactive |  |  |  |  |  |  |  |  | 
Cc1ccc(C2(O)CCN(c3nc(C)nc4ccsc34)CC2)nc1 |  |  |  |  |  |  |  |  |  |  |  |  | 6.07 |  |  | 
COc1ccc(-c2nc(N)nc3c2CC(C)CC3)cc1 (stereo unspecified) | inactive | inactive | 4680 | 2120 | 50 | inactive | inactive |  |  |  |  |  |  |  |  | 
CC1CCCc2c(-c3ccc([N+](=O)[O-])cc3)nc(N)nc21 (stereo unspecified) | inactive | inactive | 12300 | 5290 | 50 | inactive | inactive |  |  |  |  |  |  | 5370 |  | 
COc1ccc(-c2nc(N)nc3c2CCCC3)cc1 | inactive | inactive | 2750 | 1390 |  | inactive | inactive |  |  |  |  |  |  | 1290 |  | 
COc1ccc(-c2nc(NC(=O)c3cc4ccccc4n3CC(=O)O)ncc2CC2CCCCC2)c(OC)c1 |  |  |  |  |  |  |  |  |  |  |  |  |  |  | < 50 | 
CC1CCCc2c(-c3cccc(O)c3)nc(N)nc21 (stereo unspecified) | inactive | inactive | 4610 |  | < 50 | inactive | inactive | Not Active |  |  |  |  |  |  |  | 
CC1CCCc2c(-c3ccccc3)nc(N)nc21 (stereo unspecified) | inactive | inactive | 1300 | 100 | 50 | inactive | inactive |  |  |  |  |  |  |  |  | 
CC1CCCc2c1nc(N)nc2C1CCCCC1 (stereo unspecified) | inactive | inactive | 240 | 360 | 50 | inactive | inactive |  |  |  |  |  |  |  |  | 
CC1CCCc2c(-c3ccc(Br)cc3)nc(N)nc21 (stereo unspecified) | inactive | inactive | 3100 |  | < 50 | inactive | inactive | Not Active |  |  |  |  |  |  |  | 
CC(N)(Cc1cnc[nH]1)C(=O)O (racemic) |  |  |  |  |  |  |  |  |  |  |  |  |  |  |  | inactive
CCCCc1cc(-c2ccc(OC)cc2)nc(N)n1 | inactive | inactive | 4450 | 5180 |  | inactive | inactive |  |  |  |  |  |  | 5250 |  | 
c1ccc(CNc2ccnc(Nc3ccc(OCCN4CCCCC4)cc3)n2)cc1 |  |  |  |  |  |  |  |  |  |  |  |  | 4.49 |  |  | 
CC1CCCc2c(-c3ccc(F)cc3)nc(N)nc21 (stereo unspecified) | inactive | inactive | 560 | 80 |  | inactive | inactive |  |  |  |  |  |  |  |  | 
CC1CCCc2c(-c3cccc4ccccc34)nc(N)nc21 (stereo unspecified) | inactive | inactive | 2710 |  | < 50 | inactive | inactive | Not Active |  |  |  |  |  |  |  | 
CC1CCCc2c(-c3cccnc3)nc(N)nc21 (stereo unspecified) | inactive | inactive | 6800 |  | < 50 | inactive | inactive | Not Active |  |  |  |  |  |  |  | 
CC1CCCc2c(-c3cccc(Br)c3)nc(N)nc21 (stereo unspecified) | inactive | inactive | 90 | 840 | 50 | inactive | inactive |  |  |  |  |  |  | 316 |  | 
